Compounds with a hit are over-represented: about 2.3% of the library has one in this group of screens.
V1aR counter: counter-screen for oxytocin receptor agonists: human V1a receptor agonists; P37288; CHO-V1R cells, Fluo-8 calcium fluorescence, agonist mode; 0% DMSO, 100% 3 nM vasopressin; activation, % at 3 µM; actives 0.25% (n = 320,000); AID 2797;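 active = activation above the mean activation of all tested compounds plus 3 SD, per screening run, cut at about 20% in these data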;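 note: signal is peak over basal fluorescence ratio across a 100 second FLIPR read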
Target sequence (P37288 whole entry, looked up): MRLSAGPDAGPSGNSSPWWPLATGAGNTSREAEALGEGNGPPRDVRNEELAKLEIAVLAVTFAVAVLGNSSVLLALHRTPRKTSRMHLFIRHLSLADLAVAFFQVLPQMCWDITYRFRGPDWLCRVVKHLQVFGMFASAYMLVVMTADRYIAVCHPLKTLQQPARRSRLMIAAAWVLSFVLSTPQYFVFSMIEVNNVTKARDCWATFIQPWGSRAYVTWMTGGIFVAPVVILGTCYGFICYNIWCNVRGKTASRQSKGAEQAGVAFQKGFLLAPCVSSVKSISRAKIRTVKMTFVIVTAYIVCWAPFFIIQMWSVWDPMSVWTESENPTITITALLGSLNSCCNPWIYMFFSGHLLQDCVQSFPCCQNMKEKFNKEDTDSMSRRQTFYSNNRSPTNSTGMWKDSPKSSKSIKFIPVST
OXTR potentiate: potentiates the human oxytocin receptor response; actives 0.061% (n = 320,000); CHO-OTR cells, Fluo-8 calcium fluorescence, potentiator mode; 0% = oxytocin EC15, 100% = EC100; activation, % at 3 µM; P30559;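 active = activation above that plate's cutoff, the mean activation of tested compounds plus 3 SD, cut at about 6.6% in these data, passing the limit was not always enough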;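 note: 100% uses oxytocin at 75 nM as the full agonist control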
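System: human OTR in CHO cells; Also added: sub-maximal oxytocin, roughly EC15; Timing: compound 6 min at room temperature before oxytocin, 100 s read; Technique: Fluo-8 intracellular calcium fluorescence, ex 470-495, em 515-575 nm; Controls: oxytocin EC15 low and EC100 high; Replication: singlicate.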
TAAR1 antag: human TAAR1 antagonism; Q96RJ0; CHO RD-HGA16 TAAR1, Fluo-8 calcium fluorescence, antagonist; inhibition, % at 3 µM; actives 1.5% (n = 360,000);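 active = inhibition above a per-plate cutoff, the mean inhibition of test compounds on that plate plus 3 SD, cut at about 49% in these data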;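 note: 0% = DMSO plus EC80 beta-PEA response and 100% = DMSO alone without agonist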
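System: CHO RD-HGA16 cells bearing hTAAR1. Reagent: EC80 β-phenethylamine stimulus. Schedule: seeding 17-24 h prior, 75-min 37 °C, 30-min RT dye loading. Signal: Fluo-8 intracellular calcium dye fluorescence, real-time kinetic reads. Read-out: % inhibition from peak post-agonist over basal fluorescence ratio. Benchmarks: vehicle wells and EC80 agonist wells. Replicates: n of 1.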
OXTR agonist: activates the human oxytocin receptor; activation, % at 3 µM; P30559; actives 0.32% (n = 320,000); AID 2435; CHO-OTR cells, Fluo-8 calcium fluorescence; normalized: DMSO 0%, oxytocin 100%;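 active = activation above the mean of all tested compounds plus 3 SD, cutoff set per screening run, cut at about 20% in these data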;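 note: peak over basal fluorescence ratio from a 100 s FLIPR kinetic read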
TAAR1 agonist: agonists of human TAAR1 | CHO RD-HGA16 TAAR1, Fluo-8 calcium fluorescence; vehicle wells 0%, saturating PEA agonist 100% | actives 0.99% (n = 360,000) | AID 624467 | activation, % at 3 µM;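 active = activation above the mean activation of all test compounds in the run plus 3 SD, cut at about 38% in these data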
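Benchmarks: low control DMSO, high control PEA (EC100); System: CHO RD-HGA16 cells carrying human TAAR1 plus Gα16; Detection: Fluo-8 fluorescence, 5 s baseline then 140 s kinetic read; Schedule: 17-24 h plating, Fluo-8 75 min 37 °C, 30 min RT; Read-out basis: % activation from peak over basal fluorescence ratio, DMSO-to-PEA scaled.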
Numbers without * were called inactive.

`NS(=O)(=O)c1ccc(CCn2c(=S)[nH]c3ccccc3c2=O)cc1` gave V1aR counter 3, OXTR potentiate -3, TAAR1 antag 61*, OXTR agonist 1 and TAAR1 agonist 38*.
CC(C)(C)C(=O)N1CCN(c2ccc([N+](=O)[O-])cc2Cl)CC1 was read as V1aR counter 6, OXTR potentiate -11, TAAR1 antag 31, OXTR agonist 7 and TAAR1 agonist 9.
c1ccc(Nc2nc(NCC3CCCO3)c3ccccc3n2)cc1 (centres undefined) was read as V1aR counter 2, OXTR potentiate -5, TAAR1 antag 3, OXTR agonist 1 and TAAR1 agonist 52*.
For COc1ccc(OC)c(N(CC(=O)NCCSCc2ccco2)S(=O)(=O)c2ccc(OC)c(OC)c2)c1 the results were V1aR counter 2, OXTR potentiate -10, TAAR1 antag 79*, OXTR agonist 0 and TAAR1 agonist 13.
Screening CCCCNc1nc(NCc2ccccc2)nc2ccccc12 returned TAAR1 antag 92* and TAAR1 agonist 78*.
Screening COc1ccc(OC)c(S(=O)(=O)CC(=O)c2cc3ccc(OC)cc3oc2=O)c1 returned V1aR counter 0, OXTR potentiate -10 and OXTR agonist 0.
Screening O=C(Nc1ccc2c(c1)CCCN2C(=O)c1ccccc1)c1ccccc1 returned V1aR counter 6, OXTR potentiate -1, TAAR1 antag 58*, OXTR agonist -1 and TAAR1 agonist 12.
Screening CN(C)CCOc1ccc(C(C)(C)c2ccccc2)cc1 returned V1aR counter 0, OXTR potentiate 0, TAAR1 antag -15, OXTR agonist 2 and TAAR1 agonist 8.
For COC(=O)c1sc(-c2ccc(C(C)(C)C)cc2)cc1NC(=O)COCC(=O)O the results were V1aR counter 5, OXTR potentiate -5, TAAR1 antag 50*, OXTR agonist 4 and TAAR1 agonist 9.
Cc1ccc(NC(=O)/C=C/c2ccc(S(=O)(=O)N3CCOCC3)cc2)cc1S(=O)(=O)N(C)C was read as TAAR1 antag 66* and TAAR1 agonist 22.
NC(=O)C1CCN(C(=O)c2cc3c(s2)CCCC3)CC1 was read as V1aR counter -1, OXTR potentiate -5, TAAR1 antag -24, OXTR agonist -1 and TAAR1 agonist 0.
For Cc1c(NC(=O)Nc2ccc(Cl)c(Cl)c2)sc(=S)n1C the results were V1aR counter 4, OXTR potentiate -14, TAAR1 antag 6, OXTR agonist 5 and TAAR1 agonist 41*.
CC1CCN(CC(=O)N2CCCc3c2c(=O)oc2ccc(OCc4ccccc4)cc32)CC1 was read as V1aR counter 0, OXTR potentiate 0, TAAR1 antag 1, OXTR agonist -3 and TAAR1 agonist 2.
`CC(C)(C)c1cc(O)c(C(C)(C)C)cc1O` gave V1aR counter 48*, OXTR potentiate -26 and OXTR agonist 71*.
`O=C(OCn1ncc(Cl)c(Cl)c1=O)c1ccccc1Cl` gave V1aR counter -2, OXTR potentiate 17*, TAAR1 antag 12, OXTR agonist -2 and TAAR1 agonist 18.
O=C1NC[C@H](CCCCN2C[C@H](Cc3ccc(O)cc3)N(CCC3CCCCC3)C(=O)C2=O)N(CC2CCCCC2)C1=O was read as TAAR1 antag -15 and TAAR1 agonist 3.
Screening COc1ccc(CCNC(=O)C(=O)NCC2OCCN2S(=O)(=O)c2cc(F)ccc2F)cc1 (centres undefined) returned V1aR counter 3, OXTR potentiate -6, TAAR1 antag 55*, OXTR agonist 3 and TAAR1 agonist 15.
Cc1ccc([C@H]2N[C@]3(CCCN(Cc4ccc(Cl)cc4)C3=O)[C@H]3C(=O)N(C)C(=O)[C@@H]23)cc1 was read as TAAR1 antag -16 and TAAR1 agonist 1.
For CC(NC(=O)c1cccc(S(=O)(=O)N(C)c2ccccc2)c1)c1cccnc1 (centres undefined) the results were V1aR counter 2, OXTR potentiate -11, TAAR1 antag -7, OXTR agonist 4 and TAAR1 agonist 6.
For O=C(C[n+]1cc(-c2ccccc2)n2c1CCC2)Nc1nc(-c2ccccc2)cs1 the results were V1aR counter 0, OXTR potentiate -4, TAAR1 antag -14, OXTR agonist -1 and TAAR1 agonist 1.
For O=C(NNC(=O)c1cccs1)c1cccc(F)c1 the results were V1aR counter 0, OXTR potentiate -6, TAAR1 antag 8, OXTR agonist 1 and TAAR1 agonist 2.
`O=C(Nc1nc2c(s1)CN(Cc1ccccc1)CC2)c1cccc(S(=O)(=O)N2CCc3ccccc32)c1` gave V1aR counter 4, OXTR potentiate -13, TAAR1 antag 21, OXTR agonist 1 and TAAR1 agonist 38*.
For CCCCC(=O)Nc1ccc(F)c(Cl)c1 the results were V1aR counter 0, OXTR potentiate 6, TAAR1 antag -10, OXTR agonist 1 and TAAR1 agonist 6.
`C=CCC[C@@H](Cc1ccc(F)cc1)C(=O)OC[C@H](Cc1c[nH]c2ccccc12)NC(=O)[C@@H](CC=C)CC(=O)N[C@H](CO)Cc1ccccc1` gave V1aR counter 2, OXTR potentiate -11, TAAR1 antag 55*, OXTR agonist 1 and TAAR1 agonist 14.
COC(=O)[C@H]1C[C@H]1[C@@H](NC(=O)c1cccnc1)c1ccccc1 was read as V1aR counter 0, OXTR potentiate -1, TAAR1 antag 1, OXTR agonist 0 and TAAR1 agonist 4.
Screening CC1(C(=O)Nc2cnc3ccccc3c2)CCN1Cc1ccccc1Cl (centres undefined) returned TAAR1 antag 46 and TAAR1 agonist 1.

Screening data deposited in PubChem by The Scripps Research Institute Molecular Screening Center.
